Results as given in ChEMBL document CHEMBL1149310, “A screening library for peptide activated G-protein coupled receptors. 1. The test set” (J Med Chem, 2004).
pKi: −log10 of the molar value.

Target: Melanin-concentrating hormone receptor 1 (Rattus norvegicus, UniProt P97639)
Test: Binding affinity to rat MCH1 receptor
In short: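 Membranes from mammalian cells stably transfected with rat MCH1 receptor, prepared by nitrogen cavitation (900 psi, ice, 30 min) and differential centrifugation (800g, then 38 000g). Radioligand competition at equilibrium in 50 mM HEPES pH 7.0, 10 mM MgCl2, 2 mM EGTA. Hits were taken to 12-point dose-response curves to derive Ki. Bound and free were separated by filtration over PEI-treated GF-C filters and counted by scintillation.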

Chain of Melanin-concentrating hormone receptor 1 (P97639 whole entry): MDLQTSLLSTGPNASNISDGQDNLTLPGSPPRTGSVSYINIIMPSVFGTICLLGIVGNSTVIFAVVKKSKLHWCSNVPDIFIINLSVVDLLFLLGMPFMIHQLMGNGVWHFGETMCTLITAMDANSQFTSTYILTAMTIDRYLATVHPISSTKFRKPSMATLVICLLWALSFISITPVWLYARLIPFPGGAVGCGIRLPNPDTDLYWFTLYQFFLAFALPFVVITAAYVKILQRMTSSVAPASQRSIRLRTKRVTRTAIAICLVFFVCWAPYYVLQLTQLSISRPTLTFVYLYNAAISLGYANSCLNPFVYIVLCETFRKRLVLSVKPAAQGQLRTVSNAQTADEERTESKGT

SMILES | pKi
O=C(Cc1ccc(Oc2ccccc2)cc1)NC1CCN(Cc2ccc(Cl)c(Cl)c2)C1 (centres undefined) | 6.29
O=C(Cc1csc2ccccc12)NC1CCN(Cc2ccc(Cl)c(Cl)c2)C1 (centres undefined) | 6.44
COCC1=C(C(=O)OC)[C@H](c2ccc(F)c(F)c2)N(C(=O)NCCCN2CCC(c3cccc(NC(C)=O)c3)CC2)C(=O)N1 [SNAP-7941] | 8.70
O=C(CCc1ccccc1)NC1CCN(Cc2ccc(Cl)c(Cl)c2)C1 (centres undefined) | < 5.00
O=C(Cc1csc2ccccc12)NC[C@H]1CCCN1Cc1ccc(Cl)c(Cl)c1 | 5.01
O=C(Cc1ccccc1)NC1CCN(CCc2ccccc2)C1 (centres undefined) | < 5.00
O=C(CCCc1ccccc1)NC[C@@H]1CCCN1CCc1ccccc1 | < 5.00
Clc1ccc(-c2ccc(CNC3CCN(CC(c4ccccc4)c4ccccc4)C3)o2)cc1 (centres undefined) | 5.77
O=C(Cc1ccc2c(c1)OCO2)NC1CCN(Cc2ccc(Cl)c(Cl)c2)C1 (centres undefined) | 6.20
O=C(Cc1ccccc1)NC1CCN(Cc2ccccc2)C1 (centres undefined) | < 5.00
O=C(Cc1csc2ccccc12)NC[C@@H]1CCCN1Cc1ccc(Cl)c(Cl)c1 | 5.22
O=C(Cc1ccccc1)NC1CCN(Cc2ccc(Cl)c(Cl)c2)C1 (centres undefined) | 6.01
CC(CCN1CCC(NCc2ccc(-c3ccc(Cl)cc3)o2)C1)CC(C)(C)C (centres undefined) | 5.30
O=C(CCCc1ccccc1)NC[C@H]1CCCN1CCc1ccccc1 | 5.51
